{"source": "ChEMBL document CHEMBL1165950", "about": "“Design and synthesis of new potent anticancer pyrazoles with high FLT3 kinase inhibitory selectivity” (Bioorg Med Chem, 2010)", "assay_type_in_all_cases": "functional", "key": {"TK-10": {"system": "TK-10", "assay": "Cytotoxicity against human TK10 cells assessed as cell growth at 10 uM", "settings": "read-out: Activity", "outline": "(§1)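 NCI-60 screen: cells grown in RPMI 1640 with 5% FBS and 2 mM L-glutamine, plated at 5000–40,000 cells/well according to doubling time, and preincubated 24 h at 37 °C, 5% CO2. The single 10 µM dose (DMSO stock) was added, then incubated 48 h. Cells were TCA-fixed and stained with 0.4% SRB, read at 515 nm, and growth % calculated against time-zero and control plates.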"}, "SK-MEL-2": {"system": "SK-MEL-2", "assay": "Cytotoxicity against human SK-MEL-2 cells assessed as cell growth at 10 uM", "settings": "read-out: Activity", "outline": "as §1"}, "EKVX": {"system": "EKVX", "assay": "Cytotoxicity against human EKVX cells assessed as cell growth at 10 uM", "settings": "read-out: Activity", "outline": "(§2)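 Single-dose NCI-60 screen at 10 µM. Cells were grown in RPMI 1640 with 5% FBS and 2 mM L-glutamine, then treated for 48 h at 37 °C. Protein was measured by SRB staining with absorbance at 515 nm. Percentage growth was recorded, and inhibition percentage was calculated as 100 minus growth percentage.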"}, "NCI-H322M": {"system": "NCI-H322M", "assay": "Cytotoxicity against human NCI-H322M cells assessed as cell growth at 10 uM", "settings": "read-out: Activity", "outline": "as §1"}, "[1]": {"assay": "Growth inhibition of human NCI60 cells at 10 uM after 48 hrs by sulforhodamine B assay relative to control", "settings": "NCI60, 48 h, read-out: GI", "outline": "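Single-dose NCI screen at 10 µM across the 60-line panel, 48 h exposure at 37 °C after a 24 h preincubation. Adherent cells were fixed with cold TCA and stained with 0.4% SRB, and absorbance was read at 515 nm. Inhibition % was taken as 100 minus growth %, and the mean across all lines was reported.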"}, "HL-60(TB)": {"system": "HL-60(TB)", "assay": "Cytotoxicity against human HL-60(TB) cells assessed as cell growth at 10 uM", "settings": "read-out: Activity", "outline": "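NCI 60-cell panel screen at a single concentration of 10 µM. Cells are grown in RPMI 1640 with 5% FBS and 2 mM L-glutamine and read by SRB protein staining at 515 nm. Percent growth is measured relative to time-zero and untreated controls; inhibition % is 100 minus growth %.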"}, "UACC-257": {"system": "UACC-257", "assay": "Cytotoxicity against human UACC257 cells assessed as cell growth at 10 uM", "settings": "read-out: Activity", "outline": "as §1"}, "SF-268": {"system": "SF-268", "assay": "Cytotoxicity against human SF268 cells assessed as cell growth at 10 uM", "settings": "read-out: Activity", "outline": "as §1"}, "IGROV-1": {"system": "IGROV-1", "assay": "Cytotoxicity against human IGROV1 cells assessed as cell growth at 10 uM", "settings": "read-out: Activity", "outline": "as §2"}, "NCI-H522": {"system": "NCI-H522", "assay": "Cytotoxicity against human NCI-H522 cells assessed as cell growth at 10 uM", "settings": "read-out: Activity", "outline": "as §1"}, "K562": {"system": "K562", "assay": "Cytotoxicity against human K562 cells assessed as cell growth at 10 uM", "settings": "read-out: Activity", "outline": "as §2"}, "SF-295": {"system": "SF-295", "assay": "Cytotoxicity against human SF295 cells assessed as cell growth at 10 uM", "settings": "read-out: Activity", "outline": "as §1"}, "OVCAR-8": {"system": "OVCAR-8", "assay": "Cytotoxicity against human OVCAR8 cells assessed as cell growth at 10 uM", "settings": "read-out: Activity", "outline": "as §1"}, "SK-MEL-5": {"system": "SK-MEL-5", "assay": "Cytotoxicity against human SK-MEL-5 cells assessed as cell growth at 10 uM", "settings": "read-out: Activity", "outline": "as §1"}, "NCI-H460": {"system": "NCI-H460", "assay": "Cytotoxicity against human NCI-H460 cells assessed as cell growth at 10 uM", "settings": "read-out: Activity", "outline": "as §1"}, "[2]": {"assay": "Cytotoxicity against human Hs 578T cells assessed as cell growth at 10 uM", "settings": "read-out: Activity", "outline": "as §2"}, "NCI/ADR-RES": {"system": "NCI/ADR-RES", "assay": "Cytotoxicity against human NCI/ADR-RES cells assessed as cell growth at 10 uM", "settings": "read-out: Activity", "outline": "as §1"}, "LOX IMVI": {"system": "LOX IMVI", "assay": "Cytotoxicity against human LOXIMVI cells assessed as cell growth at 10 uM", "settings": "read-out: Activity", "outline": "as §1"}, "A498": {"system": "A498", "assay": "Cytotoxicity against human A498 cells assessed as cell growth at 10 uM", "settings": "read-out: Activity", "outline": "as §2"}, "CAKI-1": {"system": "CAKI-1", "assay": "Cytotoxicity against human Caki1 cells assessed as cell growth at 10 uM", "settings": "read-out: Activity", "outline": "as §2"}, "T47D": {"system": "T47D", "assay": "Cytotoxicity against human T47D cells assessed as cell growth at 10 uM", "settings": "read-out: Activity", "outline": "as §1"}, "UACC-62": {"system": "UACC-62", "assay": "Cytotoxicity against human UACC62 cells assessed as cell growth at 10 uM", "settings": "read-out: Activity", "outline": "as §1"}, "SW-620": {"system": "SW-620", "assay": "Cytotoxicity against human SW620 cells assessed as cell growth at 10 uM", "settings": "read-out: Activity", "outline": "as §1"}, "U-251": {"system": "U-251", "assay": "Cytotoxicity against human U251 cells assessed as cell growth at 10 uM", "settings": "read-out: Activity", "outline": "as §1"}, "786-0": {"system": "786-0", "assay": "Cytotoxicity against human 786-0 cells assessed as cell growth at 10 uM", "settings": "read-out: Activity", "outline": "as §2"}, "MDA-MB-468": {"system": "MDA-MB-468", "assay": "Cytotoxicity against human MDA-MB-468 cells assessed as cell growth at 10 uM", "settings": "read-out: Activity", "outline": "as §1"}, "CCRF-CEM": {"system": "CCRF-CEM", "assay": "Cytotoxicity against human CCRF-CEM cells assessed as cell growth at 10 uM", "settings": "read-out: Activity", "outline": "as §2"}, "SNB-19": {"system": "SNB-19", "assay": "Cytotoxicity against human SNB19 cells assessed as cell growth at 10 uM", "settings": "read-out: Activity", "outline": "as §1"}, "Malme-3M": {"system": "Malme-3M", "assay": "Cytotoxicity against human MALME-3M cells assessed as cell growth at 10 uM", "settings": "read-out: Activity", "outline": "as §1"}, "SR": {"system": "SR", "assay": "Cytotoxicity against human SR cells assessed as cell growth at 10 uM", "settings": "read-out: Activity", "outline": "as §1"}}, "data": [{"smiles": "COc1cc(C)cc(-c2nn(CC#N)cc2-c2ccnc(-c3ccc(Oc4ccccc4)cc3)c2)c1", "values": [{"measurement": "growth at 10 µM", "setting": "TK-10", "value": 88.6, "unit": "%"}, {"measurement": "growth at 10 µM", "setting": "SK-MEL-2", "value": 85.2, "unit": "%"}, {"measurement": "growth at 10 µM", "setting": "EKVX", "value": 98.2, "unit": "%"}, {"measurement": "growth at 10 µM", "setting": "NCI-H322M", "value": 96.3, "unit": "%"}, {"measurement": "inhibition of growth at 10 µM", "setting": "[1]", "value": 13.5, "unit": "%"}, {"measurement": "growth at 10 µM", "setting": "HL-60(TB)", "value": 91.2, "unit": "%"}, {"measurement": "growth at 10 µM", "setting": "UACC-257", "value": 91.6, "unit": "%"}, {"measurement": "growth at 10 µM", "setting": "SF-268", "value": 96.9, "unit": "%"}, {"measurement": "growth at 10 µM", "setting": "IGROV-1", "value": 94.9, "unit": "%"}, {"measurement": "growth at 10 µM", "setting": "NCI-H522", "value": 72.5, "unit": "%"}, {"measurement": "growth at 10 µM", "setting": "K562", "value": 88, "unit": "%"}, {"measurement": "growth at 10 µM", "setting": "SF-295", "value": 95.1, "unit": "%"}, {"measurement": "growth at 10 µM", "setting": "OVCAR-8", "value": 84.4, "unit": "%"}, {"measurement": "growth at 10 µM", "setting": "SK-MEL-5", "value": 53.8, "unit": "%"}, {"measurement": "growth at 10 µM", "setting": "NCI-H460", "value": 106, "unit": "%"}, {"measurement": "growth at 10 µM", "setting": "[2]", "value": 94.3, "unit": "%"}, {"measurement": "growth at 10 µM", "setting": "NCI/ADR-RES", "value": 80.3, "unit": "%"}, {"measurement": "growth at 10 µM", "setting": "LOX IMVI", "value": 98, "unit": "%"}, {"measurement": "growth at 10 µM", "setting": "A498", "value": 85.3, "unit": "%"}, {"measurement": "growth at 10 µM", "setting": "CAKI-1", "value": 78.7, "unit": "%"}, {"measurement": "growth at 10 µM", "setting": "T47D", "value": 20.1, "unit": "%"}, {"measurement": "growth at 10 µM", "setting": "UACC-62", "value": 65.8, "unit": "%"}, {"measurement": "growth at 10 µM", "setting": "SW-620", "value": 98.6, "unit": "%"}, {"measurement": "growth at 10 µM", "setting": "U-251", "value": 88.4, "unit": "%"}, {"measurement": "growth at 10 µM", "setting": "786-0", "value": 95, "unit": "%"}, {"measurement": "growth at 10 µM", "setting": "MDA-MB-468", "value": 23.6, "unit": "%"}, {"measurement": "growth at 10 µM", "setting": "CCRF-CEM", "value": 91.3, "unit": "%"}, {"measurement": "growth at 10 µM", "setting": "SNB-19", "value": 88.5, "unit": "%"}, {"measurement": "growth at 10 µM", "setting": "Malme-3M", "value": 112, "unit": "%"}, {"measurement": "growth at 10 µM", "setting": "SR", "value": 95.8, "unit": "%"}]}]}
